From PubChem
PostGolgi yeast: growth inhibition of a yeast mutant, post-Golgi transport screen | AID 739 | actives 0.9% (n = 98,000) | inhibition, % at 10 µM | post-Golgi transport phenotypic cell assay;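 note: yeast cells grown in 1536-well plates; yeast grown about 18 h at 30C before absorbance read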
Cav3 T inh: blocks human Cav3.2 T-type calcium channel | Cav3.2-expressing cells, Fluo-4 calcium fluorescence FDSS; stronger effect = lower value | B-score at 10 µM | actives 4% (n = 100,000) | AID 449739;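 active = single-dose well whose peak fluorescence ratio is a statistical outlier from its plate by either plate-standardised score or position-corrected B-score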
Pyk2 oligo antag: blocks oligomerization of human Pyk2 in cells; Q14289; z-score (the deposit names both 25 µM and 10 µM); Q293 cells, Pyk2 FERM NanoBiT luminescence; stronger effect = lower value; actives 0.83% (n = 99,000);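 active = Z-score of -3 or lower, scaled per plate to the spread of control and sample wells; inactive = z-score above -3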;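 note: negative z-score means lost luminescence so less FERM oligomerization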
Target sequence (Q14289 whole entry, looked up): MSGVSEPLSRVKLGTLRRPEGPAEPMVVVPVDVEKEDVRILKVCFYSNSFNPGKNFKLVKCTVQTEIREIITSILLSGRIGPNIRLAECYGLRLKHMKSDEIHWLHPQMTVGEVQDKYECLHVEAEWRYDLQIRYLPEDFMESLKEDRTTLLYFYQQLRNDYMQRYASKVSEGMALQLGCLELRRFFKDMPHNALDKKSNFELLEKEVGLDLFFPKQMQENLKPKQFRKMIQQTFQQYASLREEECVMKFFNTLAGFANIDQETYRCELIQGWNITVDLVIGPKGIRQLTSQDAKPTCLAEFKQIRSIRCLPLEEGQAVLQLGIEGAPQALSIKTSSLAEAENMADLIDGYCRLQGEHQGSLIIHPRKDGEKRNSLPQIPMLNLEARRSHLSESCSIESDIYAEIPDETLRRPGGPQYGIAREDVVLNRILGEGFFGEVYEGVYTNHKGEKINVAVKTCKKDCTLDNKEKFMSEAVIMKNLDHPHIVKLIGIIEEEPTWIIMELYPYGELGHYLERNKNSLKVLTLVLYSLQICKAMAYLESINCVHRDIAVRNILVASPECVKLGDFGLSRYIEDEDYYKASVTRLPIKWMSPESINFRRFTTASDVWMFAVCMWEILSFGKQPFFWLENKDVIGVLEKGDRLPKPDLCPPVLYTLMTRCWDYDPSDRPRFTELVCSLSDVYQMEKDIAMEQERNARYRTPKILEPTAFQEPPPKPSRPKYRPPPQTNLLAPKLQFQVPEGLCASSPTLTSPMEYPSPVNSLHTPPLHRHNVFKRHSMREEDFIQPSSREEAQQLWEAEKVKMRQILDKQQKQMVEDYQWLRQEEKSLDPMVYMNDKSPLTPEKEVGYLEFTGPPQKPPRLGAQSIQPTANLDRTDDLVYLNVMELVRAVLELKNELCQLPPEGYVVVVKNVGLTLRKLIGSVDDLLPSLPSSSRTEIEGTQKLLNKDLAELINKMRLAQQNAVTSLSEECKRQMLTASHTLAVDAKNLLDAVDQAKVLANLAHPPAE
PostGolgi ctrl: inhibits growth of the yeast control strain | efflux-deficient yeast background strain, growth absorbance A615, 16 h | inhibition, % at 10 µM | actives 5% (n = 98,000)
E coli WT exp: E. coli BW25113 growth inhibition, expanded screen; AID 710; actives 0.15% (n = 98,000); OD600 absorbance; growth inhibition, % at 100 µM;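 active = growth inhibition above about 50% at one test dose, limit read from the data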;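 note: growth measured after 20 h incubation at 37 °C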
tolC growth inh: growth inhibitors of E. coli BW25113 tolC mutant | OD615 | AID 573 | actives 2.2% (n = 65,000) | growth inhibition, % at 10 µM (by protocol);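 active = growth inhibition at or above a cutoff equal to the mean over every tested compound plus 3 SD, cut at about 60% in these data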;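 note: growth measured after 20 h incubation at 37 °C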
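Doses: one dose of 10 µM final / Material: E. coli BW25113 ΔtolC::kan, tolC deletion mutant strain / Buffer or medium: LB with kanamycin 50 µg/mL / Evaluation: percent growth inhibition / Detection: optical density read at 615 nm / Incubation: 37 °C, 20 h exposure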
Each line names hits and unclear results; the compound was inactive in the other large screens. Compounds with a hit are over-represented: about 8.7% of the library has one in this group of screens. Cut-off read from the data, not from the text of the source, unless noted: active = inhibition above about 30%; inactive = the rest.

O=C1c2[nH]nc(-c3ccccc3O)c2C(c2cccc(Cl)c2)N1Cc1ccco1 (stereo not drawn)	Cav3 T inh -4.3, tolC growth inh 100
CCOC(=O)c1cnc2c(C#N)c(C)nn2c1-c1ccccc1	PostGolgi ctrl 31.7 (no result: Pyk2 oligo antag)
C[C@]12CC[C@@H]3c4ccc(O)cc4CC[C@H]3[C@@H]1C[C@@H](O)[C@@H]2O	Cav3 T inh -4.6 (no result: PostGolgi yeast, Pyk2 oligo antag, PostGolgi ctrl, E coli WT exp, tolC growth inh)
CCOC(=O)c1c(NC(C)=O)no[n+]1[O-]	none
CCOc1ccc2[nH]c(=O)c(CN(Cc3cccs3)C(CC)c3nnnn3C(C)(C)CC)cc2c1 (stereo not drawn)	Cav3 T inh -6.23, PostGolgi ctrl 37.0
COC(=O)\C(C(C)=O)=C(/C=C/C=C/C=C/N(C)C)N(C)C	Cav3 T inh -7.05 (no result: tolC growth inh)
COc1ccc(S(=O)(=O)N2CCC(C(=O)N3CCc4ccccc4C3)CC2)cc1	none
Cc1ccccc1NC(=O)CCC(=O)OCC(=O)c1ccc(-c2ccccc2)cc1	none (no result: tolC growth inh)
CC1CCCN(c2nc3ccccc3nc2C(C#N)C(=O)OC2CCCCC2)C1 (stereo not drawn)	none (no result: Pyk2 oligo antag)
CC(C)Oc1ccc(C2C(C(=O)c3ccco3)=C(O)C(=O)N2CCCN(C)C)cc1 (stereo not drawn)	none (no result: PostGolgi yeast, Cav3 T inh, Pyk2 oligo antag, PostGolgi ctrl, E coli WT exp)
O=C(CN(C(=O)C1CSC(=O)C1)c1ccccc1F)NCc1ccc2c(c1)OCO2 (stereo not drawn)	Cav3 T inh -3.8
CCOC(=O)Nc1c(C(=O)OC)[nH]c2cccc(OC)c12	none
O=C(CCn1c(=O)oc2ccccc21)N1CCN(c2ccccc2Cl)CC1	Cav3 T inh -4.04
Cc1ccc2nc(NC(=O)CCn3c(=O)sc4ccccc43)sc2c1	PostGolgi ctrl 70 (no result: Pyk2 oligo antag, tolC growth inh)
Cc1ccc(C(=O)C2C(c3ccc(-c4ccccc4[N+](=O)[O-])o3)NC(=O)NC2(O)C(F)(F)F)cc1 (stereo not drawn)	Cav3 T inh -7.1 (no result: PostGolgi yeast, PostGolgi ctrl, E coli WT exp, tolC growth inh)
CC1(c2ccc(Cl)cc2Cl)OCC(Cn2ccnc2)O1 (stereo not drawn)	none
Cc1cccc2cc(C#N)c(NCCNS(=O)(=O)c3ccc4c(c3)OCCO4)nc12	Cav3 T inh -4.19
COC(=O)C1=C(N)Oc2cc(C)n(Cc3ccco3)c(=O)c2C1c1cccc(Cl)c1 (stereo not drawn)	tolC growth inh 68
Cc1ccc(-c2nc3ccccc3[nH]2)cc1NC(=S)NC(=O)c1ccccc1Br	PostGolgi ctrl 37.2 (no result: tolC growth inh)
O=C(Nc1cccc(F)c1)C1C2C=CC3(CN(CCCN4CCOCC4)C(=O)C13)O2 (stereo not drawn)	none (no result: Pyk2 oligo antag)
CCc1nc2sc3c(c2c(=O)n1N)CCC3	none
CCN(CC)S(=O)(=O)c1cccc(C(=O)N[C@H](C(=O)NCc2ccc(Cl)cc2)C(C)C)c1	Cav3 T inh -9.8 (no result: tolC growth inh)
O=C1c2[nH]nc(-c3ccccc3O)c2C(c2ccc(F)cc2)N1Cc1ccco1 (stereo not drawn)	Cav3 T inh -4.5, tolC growth inh 100
COc1ccccc1CNC(=O)C1CC2Cn3c(nc4cc(Cl)c(Cl)cc43)C2N1C (stereo not drawn)	none (no result: PostGolgi yeast, Pyk2 oligo antag, PostGolgi ctrl, E coli WT exp, tolC growth inh)
O=C(c1cc2nc(-c3ccco3)cc(C(F)(F)F)n2n1)N1CCN(c2ccc(F)cc2)CC1	tolC growth inh 65
OC(Cn1ccnc1)c1ccc(Cl)cc1Cl (stereo not drawn)	PostGolgi yeast 76
COc1ccccc1S(=O)(=O)Cc1ccc(C(=O)N2CCN(c3ccc(C)cc3)C(C)C2)o1 (stereo not drawn)	none (no result: Pyk2 oligo antag)
Cc1cc(C)cc(NC(=O)c2nnn(Cc3cc(C)ccc3C)c2N)c1	PostGolgi ctrl 37 (no result: Pyk2 oligo antag)
C/C(NCCN1CCOCC1)=C(\C#N)C(N)=O	none (no result: PostGolgi yeast, PostGolgi ctrl, E coli WT exp)
CCC(c1nnnn1C1CCCC1)N(Cc1cccs1)Cc1cc2cc(C)ccc2[nH]c1=O (stereo not drawn)	none
O=C(O)CCC(=O)N1CCc2cc(S(=O)(=O)N(CCc3ccccc3)Cc3ccccc3)ccc21	none (no result: tolC growth inh)
COc1ccc(/C=N\NC(=O)COc2ccc(C(C)(C)C)cc2)cc1Cn1nc(C)cc1C	none (no result: tolC growth inh)
O=C(COC(=O)c1c[nH]c(=O)[nH]c1=O)NCc1ccccc1	none (no result: tolC growth inh)
COC(=O)c1ccc(NC(=S)N2CCN(Cc3cccc(C)c3)CC2)cc1	Cav3 T inh -4.44 (no result: tolC growth inh)
CCC(C)n1c(-c2cccs2)nc2nc3ccccc3nc21 (stereo not drawn)	PostGolgi ctrl 35.5
CCOC(=O)C(NC(=O)c1cccnc1)(Nc1cccc(C)n1)C(F)(F)F (stereo not drawn)	none
N#C/C(=C(/O)COC(=O)Cc1c[nH]c2ccccc12)c1nc2ccccc2[nH]1	Cav3 T inh -7
Cc1ccc(-c2nc3ccccc3c(C(=O)NCc3cccs3)c2C)cc1	none (no result: tolC growth inh)
O=C(COC(=O)c1ccccc1Nc1ccccc1)c1ccccc1	none (no result: Cav3 T inh, tolC growth inh)
COc1cc(C2c3c(-c4ccccc4)n[nH]c3C(=O)N2c2ccccc2)ccc1O (stereo not drawn)	Pyk2 oligo antag -3.1
CC(C)(C)OC(=O)N[C@@H](Cc1ccccc1)c1nnc(S(=O)(=O)Cc2ccccc2)o1	none (no result: Pyk2 oligo antag)
CS(=O)(=O)N(CC(=O)N1CCN(c2ccccc2F)CC1)c1cc(C(F)(F)F)ccc1Cl	none
CNCc1cc2ccc(C)cc2[nH]c1=O	none
